STK33 kinase inh = inhibitors of human STK33 kinase; purified STK33, MBP phosphorylation, ADP-Glo luminescence; inhibition, % at 10 µM; actives 0.073% (n = 320,000); AID 2661;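 active = inhibition at or above 25%, using the most active replicate where run in duplicate; inactive = inhibition below 25%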
CDK5 inh = blocks human CDK5/p35 kinase activity | Q00535+Q15078 | Recombinant CDK5/p35, ADP-Glo luminescence, 60 min | inhibition, % at 10 µM | actives 0.01% (n = 330,000) | AID 488839;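 active = highest replicate inhibition of at least 50% and at least 75% of replicates reaching 50%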;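 note: plate controls were DMSO neutral control for no effect and GW8510 at 10 µM for full effect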
GSK3 alpha inh = inhibitors of human GSK-3 alpha kinase. inhibition, % at 10 µM. actives 0.1% (n = 320,000). AID 2650. ADP-Glo luminescence, 60 min. P49840;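 active = more than half of replicates show inhibition above 20%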;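 note: GST-tagged GSK-3 alpha with peptide substrate and 25 µM ATP; 0% = DMSO neutral wells and 100% = GW8510 positive control wells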
DYRK1A inh = Dyrk1A (rat) kinase inhibition; Q63470; ADP-Glo luminescence, NFATc1 peptide; inhibition, % at 12.5 µM; actives 0.43% (n = 310,000); in the data active = inhibition above about 50%;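 note: plate controls were vehicle with enzyme for no effect and no enzyme for full effect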
GSK3B inh = human GSK3beta kinase inhibition. AID 2097. activity score (negative = inhibition), % at 10 µM. actives 0.038% (n = 300,000). P49841. GST-GSK3beta kinase, ADP-Glo luminescence, 60 min; hits give low values;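 active = more than half of replicate wells score below -50%, meaning over 50% inhibition versus plate controls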;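 note: 0% = median DMSO wells and -100% = median GW8510 positive control wells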
Target sequence (P49841 whole entry, looked up): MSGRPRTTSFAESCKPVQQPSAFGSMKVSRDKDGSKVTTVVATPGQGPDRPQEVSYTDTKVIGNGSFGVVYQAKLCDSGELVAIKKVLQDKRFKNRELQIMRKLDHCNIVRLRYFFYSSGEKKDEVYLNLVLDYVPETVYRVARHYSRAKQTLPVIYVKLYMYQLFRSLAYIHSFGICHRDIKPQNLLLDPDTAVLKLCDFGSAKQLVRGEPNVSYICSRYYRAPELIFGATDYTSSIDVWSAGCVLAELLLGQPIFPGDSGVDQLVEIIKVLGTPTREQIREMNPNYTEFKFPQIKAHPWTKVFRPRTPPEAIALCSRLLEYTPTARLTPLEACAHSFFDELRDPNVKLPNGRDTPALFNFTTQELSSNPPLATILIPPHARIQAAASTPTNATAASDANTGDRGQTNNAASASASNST
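Test system: GST-fused GSK3beta enzyme, cell-free | Quantity: 1.6 ng GST-GSK3beta enzyme per well | Reagent: 25 µM ATP with peptide substrate | Schedule: 60 min enzyme reaction, room temperature | Signal: Luminescent ADP-Glo measurement of ADP formed | Read-out basis: Score relative to plate controls | Control set: DMSO and 20 µM GW8510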
Starred values were filed as active, the others as inactive; . = no result given. This is one part of a sample in which hits are shown more often than they occur.

SMILES	STK33 kinase inh	CDK5 inh	GSK3 alpha inh	DYRK1A inh	GSK3B inh
O=C(O)COc1ccccc1/C=N/NC(=O)c1cc(-c2ccc(Cl)cc2)nc2ccccc12	-0.4	-0.4	-2.6	12.5	2.6
COc1ccc(C(=O)c2oc3ccc(OC)cc3c2N)cc1	0.3	0.4	-0.8	-3.9	-0.8
COc1ccc(NC(=S)N2CCN(S(=O)(=O)c3ccccc3)CC2)cc1	-0.5	-0.6	.	0.0	1.6
N#C/C(=C\c1ccc(O)c(O)c1)C(=O)c1ccc(O)c(O)c1	28.1*	13.1	8.8	48.4	.
Cc1cc(NCCCN2CCOCC2)n2ncc(-c3ccc(Cl)cc3)c2n1	2.1	0.4	0.2	-1.3	3.5
CC(=O)N1c2ccc(S(=O)(=O)N3CCCC(C(=O)N4CCCC(C)C4)C3)cc2CC1C (stereo not drawn)	-1.6	0.9	-0.8	0.4	0.6
CCOC1(OCC)N=C(N)C2(C#N)C(c3ccc(NC(C)=O)cc3)C12C#N (stereo not drawn)	12.5	0.4	59.9*	36.0	3.2
COC(=O)c1nnn(-c2nonc2N)c1CSCCO	1.3	1.4	67.1*	24.7	-73.7*
COc1cc(/C=C/C(O)=C/C(=O)/C=C/c2ccc(O)cc2)ccc1O	43.0*	-1.6	-2.9	-0.5	.
O=C(Nc1nc(-c2nc3ccccc3s2)cs1)C1COc2ccccc2O1 (stereo not drawn)	-0.2	-1.3	-2.0	3.0	0.4
Cc1ccc(-c2nn(-c3ccccc3)cc2/C=N/O)cc1	3.3	1.3	77.8*	.	-52.0*
Nc1nnc(-c2cccc(F)c2)s1	2.4	3.8	0.5	22.8	1.7
Oc1ccc(/C=N/Nc2ccc(C(F)(F)F)cn2)cc1	31.1*	29.6	6.0	.	-13.4
Cc1ccc(-c2nn(-c3ccccc3)cc2CO)cc1	-1.4	0.1	-1.6	0.5	1.3
COCCCNc1nc(N)c([N+](=O)[O-])c(NCC2CCCO2)n1 (stereo not drawn)	1.2	-0.3	81.1*	49.7	-0.1
COc1ccc(C(=O)NNC(=O)COC(=O)c2sccc2C)cc1	.	-1.1	.	-0.3	.
Cc1nn(C)cc1/C=C/C(=O)c1ccc(O)cc1	31.3*	2.4	6.5	10.0	-0.5
COc1cc(/C=C2\SC(=Nc3ccc(Cl)c(C(=O)O)c3)NC2=O)c(Br)c(Br)c1O	35.1*	-3.8	22.1	65.0*	-15.0
CCCc1cc(-c2[nH]ncc2-c2ccc3c(c2)OCCCO3)c(O)cc1O	2.0	-4.7	2.2	58.4*	-3.2
COc1cccc(CN(C)C(=O)C(CCSC)NS(=O)(=O)c2ccc3c(c2)OCCO3)c1OC (stereo not drawn)	-1.2	-4.2	-0.7	8.7	-4.0
Cc1c(Cl)cccc1NC(=O)NCc1cccnc1	-0.4	-0.3	1.0	0.5	0.3
CCOc1c(N2CC(C)OC(C)C2)c(=O)c1=O (stereo not drawn)	-1.1	0.1	-2.5	8.6	0.6
CCN(CC)c1ccc(/C=C2/C(=O)c3ccc(C(=O)O)cc3C2=O)cc1	77.9*	6.2	22.5	4.5	.
Clc1ccccc1CSc1nnc(-c2ccncc2)o1	0.2	0.9	53.9*	30.4	1.3
CCN(CC)c1ccc([C@H]2[C@@H]3CCCC[C@]3(O)CCN2CC(=O)NCc2ccco2)cc1	-1.0	0.9	0.0	.	2.8
SMILES	STK33 kinase inh	CDK5 inh	GSK3 alpha inh	DYRK1A inh	GSK3B inh
CCCCCCCCCC[N+](C)(C)CC/C=C1/c2ccccc2Sc2ccc(Cl)cc21	32.4*	-0.3	5.1	-4.2	-5.9
COc1cc(C2c3sc(=O)[nH]c3SC3C4CCC(C4)C23)ccc1O (stereo not drawn)	0.6	-4.1	77.6*	0.1	2.6
CCN(CC)c1ccc(C=C2C(=O)OC3(CCCCC3)OC2=O)cc1	-3.0	0.9	-2.0	-2.1	-1.0
Cc1c(CCC(=O)O)c(=O)oc2cc(OCc3cccc(F)c3)ccc12	-0.3	-0.3	-3.4	0.1	1.9
Fc1cccc(Cl)c1CSc1nnc(-c2ccncc2)o1	2.3	1.4	57.0*	36.8	-33.7
Fc1ccc(-c2nnn(Cc3ccccc3Cl)n2)cc1	-1.6	-0.4	0.8	-0.6	-2.9
CCCc1cc(-c2[nH]ncc2-c2ccc(C(=O)OCC)o2)c(O)cc1O	1.1	34.4	-1.1	16.6	-0.1
O=C(NC(=S)Nc1ccc(Cl)c(C(=O)O)c1)c1cccc(COc2ccccc2)c1	-6.2	0.2	-4.7	-4.9	0.3
COc1ccc(-c2oc3ncnc(NCCCN(C)C)c3c2-c2ccc(OC)cc2)cc1	38.0*	-0.1	5.4	-3.1	-4.2
COc1cc([N+](=O)[O-])ccc1N1C(=O)CC(Sc2nccc(C)n2)C1=O (stereo not drawn)	-0.2	0.8	-1.4	-2.5	-0.5
COc1ccc(OCC(=O)Nc2ccc(Cl)cc2)cc1	-0.2	1.7	-1.8	0.0	-0.3
Oc1ccc(/C=N/NC(=S)N/N=C/c2ccc(O)cc2)cc1	30.5*	0.4	25.3	9.1	-8.0
CN1/C(=C/C=C(/C#N)C(N)=O)C(C)(C)c2ccccc21	3.5	3.5	63.3*	10.6	-35.1
c1nc(N2CCCC2)c2[nH]cnc2n1	31.3*	2.8	13.8	17.6	-0.9
O=C(CSc1nnc(SCc2ccccc2)s1)N/N=C/c1ccc(C(=O)O)cc1	-1.4	2.3	53.0*	2.2	-16.3
NS(=O)(=O)c1ccc(N=Nc2ccc(=O)[nH]c2O)cc1	-1.8	3.2	54.6*	-0.3	-33.1
CS(=O)(=O)N1CCN(c2ccccc2NC(=O)c2ccc(Br)o2)CC1	23.1	1.2	52.8*	43.4	1.9
C1=CC(c2cc3ccccc3o2)OC(CCc2ccccc2)C1 (stereo not drawn)	-0.5	-0.4	0.0	-17.4	-0.2
Cc1ccc(-n2c3c(cc(C(=O)NCCCN4CCOCC4)c2=O)C(=O)CC(C)(C)C3)cc1	-1.0	-1.0	-0.7	-3.9	-2.3
CCOC(=O)c1cnc2ccc(OC)cc2c1Nc1ccc(N2CCN(C)CC2)cc1	-0.3	1.0	84.0*	43.8	-59.0*
CCc1ccc(C(C)NC(=O)c2cc(C)oc2C)cc1 (stereo not drawn)	-2.3	-0.1	-2.9	9.5	0.4
COc1cc(/C=C\C(=O)OCn2nnc3ccccc3c2=O)cc(OC)c1OC	-0.1	-1.1	-0.9	-5.2	-1.9
CCCN1C=CC(=C2C(=O)c3ccccc3C2=O)C=C1	30.7*	8.4	9.5	36.8	0.1
CCCCC(CC)CO (stereo not drawn)	.	-1.2	.	-5.7	.
COc1cc(/C=N/n2c(C3CCCCC3)n[nH]c2=S)ccc1O	34.2*	8.7	23.6	14.2	-10.3
CCOC(=O)c1nnn(-c2nonc2N)c1-c1ccc(OC)cc1	-0.7	0.7	57.7*	11.1	-40.3
CCOC(=O)CC(=O)CSc1nc2ccccc2c(=O)n1-c1ccc(C(=O)N2CCOCC2)cc1	0.4	-0.6	-0.7	1.3	1.0
Clc1cnc(N/N=C/c2cccs2)c(Cl)c1	1.0	-0.5	0.1	4.1	3.5
COc1ccc(C(=O)/C=C/Nc2cccc(C)n2)cc1OC	-1.7	0.3	2.1	-2.8	-3.8
O=C1CCCCC1Sc1nnc(Cc2cccs2)n1CCc1ccccc1 (stereo not drawn)	-1.5	-1.7	-4.2	-1.9	.
